Screening data as filed in PubChem.
The full list was thinned out, with hits kept by preference.
HSF1 activator = HSF-1 activators, primary screen, NIH3T3-HGL cells, MG132 stress, luminescence, single point. activation, % at 9 µM. NIH3T3-HGL HSF-1 luciferase reporter, 8 h; 100% = twice DMSO control signal. actives 1.7% (n = 300,000). AID 504408, 2011;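 active = mean replicate activation of at least 50% with a set share of replicates each reaching 50%; inconclusive = only one of those two conditions met; inactive = mean below 50% and too few replicates reaching it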;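 also: 0% = median of the neutral control wells and 100% = twice that signal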
Hsp70 activator = Hsp70 transcriptional activators, primary screen, cell-based, HeLa, Hsp70 promoter luciferase, luminescence, 10 µM; HeLa Hsp70 promoter luciferase reporter; scaled: vehicle 0, proteasome-inhibitor control 100%; AID 1203, 2008; activation, % at 10 µM; actives 0.04% (n = 200,000);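 active = activation above the mean across all tested compounds plus 3 SD, cutoff set per campaign, cut at about 5.5% in these data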;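 also: 100% = MG132 at 30 µM as the positive control and 0% = DMSO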
T cruzi repl = inhibitors of intracellular T. cruzi growth, primary screen, luminescence, NIH3T3 host cells; T. cruzi beta-gal in NIH3T3, 90 h; inhibition, % (no concentration beside the values); actives 1.4% (n = 300,000); AID 1885, 2009;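 active = mean inhibition across valid replicates above about 55%, limit read from the data; inconclusive = mean below that limit but half or more replicates reach it; inactive = mean below it, under half of replicates reach it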;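 also: signal also drops with host cell toxicity which is not excluded here; 0% = plate median of DMSO wells and 100% = zero luminescence signal; higher percent means less beta-gal luminescence so fewer parasites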
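assay system = mouse NIH/3T3 fibroblasts infected with β-gal-expressing T. cruzi Tulahuen C4 | input = 5,000 NIH/3T3 host cells per well | buffer or medium = DMEM plus 2% FBS | timing = 3 h host attachment, then at least 90 h co-culture | measured by = GalScreen luminescence, 60 min | evaluation = luminescence reflecting intracellular parasite burden, expressed as percent inhibition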
L major viab = Leishmania major promastigote growth inhibition, primary screen; Leishmania major promastigotes, resazurin fluorescence viability; inhibition, % at 10 µM; actives 9% (n = 200,000); in the data active = inhibition above about 50%;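 also: promastigotes grown with compound for 44 hours at 28 °C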
HSF1 inhib = HSF1 inhibitors in luciferase reporter cells, primary screen, cell-based, NIH3T3, luminescence; NIH3T3-HGL HSE-luciferase, MG132-induced, luminescence 8 h; hits give low values; activity change, negative = inhibition, % at 7.5 µM (by protocol); actives 0.77% (n = 300,000);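 active = more than half of replicate wells show activity change below -50%, luminescence cut by over half; inconclusive = some wells, but at most half, below -50%; inactive = no replicate well below -50%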;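 also: luciferase reports HSF-1 transcriptional activity via heat shock element; 0% = median of DMSO wells and -100% = zero luminescence signal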
Active calls of the source: *; ? = inconclusive; · = no result given.

SMILES | HSF1 activator | Hsp70 activator | T cruzi repl | L major viab | HSF1 inhib
O=C(O)C1CCCN1S(=O)(=O)c1cccc2nsnc12 (centres undefined) | 4.1 | -0.4 | -27.5 | 12.7 | 6.7
COc1ccc(-n2c(C)cc(C(=O)CN3CCC(C)CC3)c2C)cc1 | 15.2 | -0.2 | 51.3 | 92.2* | -6.8
Cc1ccc(NC2(C(F)(F)F)N=C(c3ccccc3)NC2=O)nc1 (centres undefined) | 18.5 | -0.3 | 5.7 | 1.0 | 1.0
CC(=O)C1=NN(c2ccccc2)C(c2ccc3c(c2)OCO3)N1c1ccc(N2CCOCC2)cc1 (centres undefined) | 5.3 | -0.2 | 24.7 | 4.6 | 1.0
CCCSc1nsc(SCCC)c1C#N | -6.3 | -0.2 | -10.5 | -3.3 | 10.6
C#Cc1ccc([C@H]2C=C(C(=O)NCc3ccccc3)O[C@@H](OCc3ccc(CO)cc3)C2)cc1 | -9.5 | · | -0.7 | · | 2.1
OCC1(Cc2ccc(Cl)cc2)CCN(Cc2ccc3nsnc3c2)CC1 | 2.9 | 0.0 | 30.1 | 88.4* | 6.2
O=C(O)COCC(=O)Nc1ccc(OCCc2ccccc2)cc1 | -8.7 | · | -3.2 | · | -7.1
CN(C(=O)c1ccc(S(=O)(=O)N2CCCC2)cc1)C1CCS(=O)(=O)C1 (centres undefined) | 4.4 | · | -7.8 | · | -3.0
O=C(CCNS(=O)(=O)c1ccc(Cl)cc1)N1CCCCCC1 | -0.2 | · | -5.1 | · | 1.1
Cn1c(C(C)(O)C(O)c2ccccc2)nc2ccccc21 (centres undefined) | -6.1 | -0.1 | -11.7 | -5.2 | 1.7
CCOC(=O)Cc1csc(NC(=S)NC(=O)c2ccc([N+](=O)[O-])cc2)n1 | 10.2 | 0.3 | -4.1 | 74.7* | 5.8
O=[N+]([O-])c1cc(S(=O)(=O)NCCN2CCOCC2)ccc1Sc1nnnn1-c1ccccc1 | 9.5 | -0.2 | 5.0 | 85.8* | 1.6
COCCn1c(N)c(Sc2ccc([N+](=O)[O-])cc2)c(=O)[nH]c1=O | 21.4 | 0.1 | -1.3 | 0.7 | 11.7
CNC(=O)/C(C#N)=C/c1c(N(Cc2ccccc2)Cc2ccccc2)nc2c(C)cccn2c1=O | 24.4 | -0.2 | 12.6 | 72.0* | 1.2
COCCNC(=O)/C(C#N)=C/C=C/c1ccccc1[N+](=O)[O-] | 30.6 | 0.7 | -40.7 | 80.9* | 14.2
CCN(C(=O)CSc1nnc(-c2ccccc2)n1C)C1CCS(=O)(=O)C1 (centres undefined) | -5.1 | 0.4 | -8.1 | -3.8 | -12.9
Cc1ccc(C(=O)Nc2ccccc2C(=O)N2CCOCC2)cc1[N+](=O)[O-] | 9.8 | 0.1 | -1.9 | 21.0 | -10.9
CC(NC(=O)c1cc2ccccc2oc1=O)c1ccccc1 (centres undefined) | 6.3 | · | -7.4 | · | 2.0
OC(COc1c(F)cc(Br)cc1F)CN1CCN(c2ccc(F)cc2)CC1 (centres undefined) | -90.3 | -0.3 | 4.1 | 86.6* | -87.4*
O=C(N/N=C/c1ccc(-c2cccc([N+](=O)[O-])c2)o1)c1cccs1 | 25.2 | 0.2 | 80.5* | -1.2 | 13.3
Cc1ccc(S(=O)(=O)NCCC2(C(C)C)CCOC(C)(C)C2)cc1 (centres undefined) | 2.8 | 0.7 | 8.4 | 95.2* | -6.6
Cc1ccc(C)c(N2CCN(Cc3nnnn3C3CCCCC3)CC2)c1 | 14.1 | 0.2 | 19.8 | 16.6 | -5.0
COc1ccc(NC(=S)N2CCN(C(=O)c3ccccc3)CC2)cc1 | -10.1 | 1.0 | -11.8 | 10.5 | -6.0
Cc1ccc(-c2nc3ccccn3c2NCc2ccc3c(c2)OCO3)cc1 | 33.5 | -0.1 | 25.1 | 41.4 | 16.2
SMILES | HSF1 activator | Hsp70 activator | T cruzi repl | L major viab | HSF1 inhib
COc1cccc2c3c(c(C)nc12)CCN3c1ccccc1 | 7.5 | -0.1 | 32.1 | 77.8* | 0.8
CC1(c2ccc(Cl)cc2)NC(=O)N(CC(=O)Nc2ccc(N3CCCCC3)cc2)C1=O (centres undefined) | 0.2 | · | 21.5 | · | 11.1
CC(C)(C)NC(=O)CN(C(=O)C(=O)Nc1ccc2c(c1)OCCO2)C(C)(C)C | 8.7 | 0.0 | -10.7 | 0.0 | 5.6
CCOc1ccc(N2CC(C(=O)N3CCN(c4ccccn4)CC3)CC2=O)cc1 (centres undefined) | 22.9 | · | -0.7 | · | 1.4
COc1ccc(-c2c[n+]3c4n2CCCCC4=C(c2ccc(Br)cc2)C3)cc1 | 39.4 | -0.2 | 52.8 | 100.0* | 4.0
CS(=O)(=O)c1ccc(C(=O)OCc2nnc(-c3ccccc3)o2)cc1[N+](=O)[O-] | 225.1* | 0.1 | 75.7* | 0.8 | 178.4
COc1ccc(C2CC(c3ccccc3)=NN2C(=O)CN2CCN(Cc3ccccc3)CC2)cc1 (centres undefined) | -6.2 | -0.2 | 26.6 | 54.4* | 6.5
COc1cc(NC(=O)CN2CCCCC2C)c(C)cc1[N+](=O)[O-] (centres undefined) | 7.5 | 0.0 | -0.5 | 69.3* | 4.0
COc1ccccc1NC(=S)N(Cc1ccccc1)Cc1cccnc1 | 15.7 | -0.4 | 47.1 | 32.8 | 6.5
O=C(OCc1nc2ccc(Cl)cc2n1CCO)c1ccc(O)cc1 | -7.4 | 0.1 | -2.8 | 53.8* | -4.7
Cc1cccc(/C(N)=N/OC(=O)N2CCOCC2)c1 | -2.0 | 0.0 | 59.9* | 56.3* | 5.4
COc1ccc(C(=O)OCCOc2cccc(Cl)c2)cc1S(=O)(=O)N1CCOCC1 | 10.3 | · | 44.8 | · | 13.0
CC(C)n1c(CN(C)c2ccccc2)nc2ccccc21 | 25.7 | · | -7.0 | · | 2.5
Cc1ccccc1C(=O)NC1CCN(Cc2nnnn2Cc2ccc(F)cc2)CC1 | -9.0 | -0.3 | -8.1 | 3.4 | -5.8
COc1cc(/C=N/NC(=O)c2nc3ccccn3c2C)cc(OC)c1O | 3.6 | 0.0 | 80.9* | -9.4 | -5.6
CCN(CC)CCCn1c2c(c(SCC(=O)N3CCc4ccccc43)nc1=O)CCC2 | -3.5 | · | 12.5 | · | -7.7
CC(=O)N(C1=C(Cl)C(=O)c2ccccc2C1=O)C1CCCCC1 | -31.3 | · | 57.7* | · | -27.7
COc1ccc(CCC(C)N2CCC(CO)(Cc3ccccc3)CC2)cc1 (centres undefined) | 8.9 | · | 16.6 | · | 2.2
COC(=O)C(C)Oc1cc(OC(C)C(=O)OC)c2c(-c3ccccc3)cc(=O)oc2c1 (centres undefined) | -8.1 | · | 2.7 | · | -1.1
CC1=Nc2ccccc2N=C(NC(=O)CN2CCN(c3ccccc3)CC2)C1c1ccccc1 (centres undefined) | 3.3 | 0.8 | 62.7* | 1.0 | -2.1
CN(CC(=O)Nc1cccc(F)c1)C(=O)c1ccccc1OCC(=O)Nc1cccc(C(F)(F)F)c1 | 9.4 | · | 61.2* | · | 6.5
OCCNCc1cccc(OCc2ccc(Cl)cc2)c1 | 17.0 | -0.1 | 5.1 | 54.3* | 11.0
COc1cccc(NC(=O)C2CCC(CNS(=O)(=O)c3cccs3)CC2)c1 (centres undefined) | 2.2 | -0.3 | 10.0 | 20.1 | 1.2
O=C(Nc1ccc(-n2ccnc2P(=O)(O)c2ccccc2)cc1)c1ccccc1Cl | -65.6 | 0.0 | -19.4 | -1.1 | -55.0*
CCc1nn(C(C)C(=O)NCc2cccc(OC)c2)c(=O)c2cc3occc3n12 (centres undefined) | -27.5 | · | 5.0 | · | -7.9
Cc1ccc(Oc2ccc(OCC(=O)NC3CCS(=O)(=O)C3)cc2)cc1 (centres undefined) | 53.3* | · | -12.7 | · | 36.8
Cc1ccc(N(Cc2ccccc2)C(=O)CN2C(=O)NC3(CCCC3)C2=O)cc1 | -7.2 | · | 11.4 | · | -1.0
CC(=O)N1CCc2cc(Br)cc(S(=O)(=O)NCCN3CCCCC3C)c21 (centres undefined) | -2.7 | 0.1 | 7.6 | 99.2* | -5.8
Cc1cc(C)cc(NC(=O)CC23CC4CC(C2)CC(n2nnc(C)n2)(C4)C3)c1 | 36.7 | -0.5 | 0.7 | 45.7 | 5.2
O=C(/C=C/c1ccc(O)cc1)c1ccc(O)cc1O | ? | 0.3 | -57.3 | 84.7* | 55.0
